Test results reported in ChEMBL document CHEMBL1133640, “Structure-activity studies including a Psi(CH(2)-NH) scan of peptide YY (PYY) active site, PYY(22-36), for interaction with rat intestinal PYY receptors: development of analogues with potent in vivo activity in the intestine” (J Med Chem, 2000).
Where a SMILES comes first, the peptide text is derived from it. Bridges are numbered along the chain shown (N, C = ends). Roman numbers before positions name the chains, in order. [ ]: non-standard residue; d: D form. The star is where a group is joined. X1 = C[C@@H](O)[C@@H](CN[C@@H](CCCN=C(N)N)C(=O)N[C@@H](CCC(N)=O)C(=O)N[C@@H](CCCN=C(N)N)C(=O)N[C@@H](Cc1ccc(O)cc1)C(N)=O)N*; 1Nal = N[C@@H](Cc1cccc2ccccc12)C(=O)O

Experiments:
[1] = target: T1, Neuropeptide Y receptor type 2 (Homo sapiens, UniProt P49146); assay: Affinity against Neuropeptide Y receptor Y2 in SK-N-BE2 cell line
T1 sequence (P49146 whole entry): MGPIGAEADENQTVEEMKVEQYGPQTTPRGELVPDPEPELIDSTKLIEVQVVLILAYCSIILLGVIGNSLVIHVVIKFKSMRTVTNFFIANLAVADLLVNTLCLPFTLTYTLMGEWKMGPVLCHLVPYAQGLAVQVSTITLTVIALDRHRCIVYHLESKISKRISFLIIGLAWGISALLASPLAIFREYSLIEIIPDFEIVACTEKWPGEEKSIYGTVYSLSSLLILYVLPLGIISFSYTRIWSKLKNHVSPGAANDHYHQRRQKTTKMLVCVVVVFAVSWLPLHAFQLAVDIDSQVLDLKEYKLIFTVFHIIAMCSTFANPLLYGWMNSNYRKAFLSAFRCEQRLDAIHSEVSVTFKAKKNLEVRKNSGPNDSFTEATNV

Rattus norvegicus = assay: Tested for in vivo antisecretory potency for inhibiting VIP-induced (30 micro g/kg/h) secretion in isolated jejunum in anesthetized rats.(95% CL); format: functional; conditions: read-out: ID50 (the source's name)
How it was run: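 Rats anesthetized, saphenous vein cannulated. Isolated jejunal loop instilled with 2000 μL fluid. At the end the loop is excised, measured and weighed before and after emptying. Net water flux (μL/cm/30 min) = (F-E)2000/L; negative means absorption. 6-8 animals per dose.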

[2] = target: Neuropeptide Y receptor type 2 (Rattus norvegicus, UniProt Q9ERC0); assay: Antisecretory potency, affinity for intestinal PYY of rat jejunum by using short circuit current (SCC) method.; format: tissue-based
Neuropeptide Y receptor type 2 (Rattus norvegicus, UniProt Q9ERC0), sequence (Q9ERC0 whole entry): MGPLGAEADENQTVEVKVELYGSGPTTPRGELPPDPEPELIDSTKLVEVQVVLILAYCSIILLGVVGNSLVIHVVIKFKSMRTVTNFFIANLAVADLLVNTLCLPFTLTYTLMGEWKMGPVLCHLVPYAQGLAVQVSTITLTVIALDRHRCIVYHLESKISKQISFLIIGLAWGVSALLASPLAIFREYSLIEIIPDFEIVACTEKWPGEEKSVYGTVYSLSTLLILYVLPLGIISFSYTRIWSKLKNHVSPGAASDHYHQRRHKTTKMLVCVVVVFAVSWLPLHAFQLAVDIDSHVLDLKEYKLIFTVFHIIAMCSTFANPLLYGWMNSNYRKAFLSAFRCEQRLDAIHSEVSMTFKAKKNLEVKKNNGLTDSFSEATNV

[3] = target: Neuropeptide Y receptor type 1 (Homo sapiens, UniProt P25929); assay: Affinity against Neuropeptide Y receptor Y1 in SK-N-MC cell line; format: cell-based
Neuropeptide Y receptor type 1, sequence (P25929 whole entry): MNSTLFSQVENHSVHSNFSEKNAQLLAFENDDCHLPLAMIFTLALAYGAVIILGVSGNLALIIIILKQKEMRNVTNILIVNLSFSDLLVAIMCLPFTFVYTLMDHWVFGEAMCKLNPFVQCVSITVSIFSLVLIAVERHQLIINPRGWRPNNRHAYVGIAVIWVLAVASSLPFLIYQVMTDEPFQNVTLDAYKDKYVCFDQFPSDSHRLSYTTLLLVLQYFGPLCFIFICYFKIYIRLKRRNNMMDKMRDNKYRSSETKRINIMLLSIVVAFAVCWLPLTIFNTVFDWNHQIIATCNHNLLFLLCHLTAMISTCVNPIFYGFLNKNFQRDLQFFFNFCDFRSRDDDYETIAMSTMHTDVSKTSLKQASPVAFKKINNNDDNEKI

Row | IC50 [1] [nM] | IC50 [2] [nM] | IC50 [3] [nM] | Compound | ED50 (Rattus norvegicus) [µmol/kg]
1 | – | – | – | CCCC[C@H](NC(=O)[C@H](CO)NC(=O)[C@H](C)NC(C)=O)C(=O)N[C@@H](CCCN=C(N)N)C(=O)N[C@@H](Cc1c[nH]cn1)C(=O)N[C@@H](Cc1ccc(O)cc1)C(=O)N[C@@H](CCCC)C(=O)N[C@@H](CC(N)=O)C(=O)N[C@@H](Cc1c[nH]c2ccccc12)C(=O)N[C@@H](CCC)C(=O)N[C@H](C(=O)N[C@@H](CCCN=C(N)N)C(=O)N[C@@H](CCC(N)=O)C(=O)N[C@@H](CCCN=C(N)N)C(=O)N[C@@H](Cc1ccc(O)cc1)C(N)=O)[C@@H](C)O | 1.3e-05
2 | – | – | – | CC(=O)N[C@@H](C)C(=O)N[C@@H](CO)C(=O)N[C@@H](CC(C)C)C(=O)N[C@@H](CCCN=C(N)N)C(=O)N[C@@H](Cc1c[nH]cn1)C(=O)N[C@@H](Cc1ccc(O)cc1)C(=O)N[C@@H](CC(C)C)C(=O)N[C@@H](CC(N)=O)C(=O)N[C@@H](Cc1c[nH]c2ccccc12)C(=O)N[C@H](C(=O)N[C@H](C(=O)N[C@@H](CCCN=C(N)N)C(=O)N[C@@H](CCC(N)=O)C(=O)N[C@@H](CCCN=C(N)N)CN[C@@H](Cc1ccc(O)cc1)C(N)=O)[C@@H](C)O)C(C)C | 0.00019
3 | > 3000 | > 100 | 769 | CC(=O)N[C@@H](C)C(=O)N[C@@H](CO)C(=O)N[C@@H](CC(C)C)C(=O)N[C@@H](CCCN=C(N)N)C(=O)N[C@@H](Cc1c[nH]cn1)C(=O)N[C@@H](Cc1ccc(O)cc1)C(=O)N[C@@H](CC(C)C)C(=O)N[C@@H](CC(N)=O)C(=O)N[C@H](CN[C@H](C(=O)N[C@H](C(=O)N[C@@H](CCCN=C(N)N)C(=O)N[C@@H](CCC(N)=O)C(=O)N[C@@H](CCCN=C(N)N)C(=O)N[C@@H](Cc1ccc(O)cc1)C(N)=O)[C@@H](C)O)C(C)C)CC(C)C | –
4 | 1.39 | 0.28 | 1510 | CC(=O)N[C@@H](C)C(=O)N[C@@H](CO)C(=O)N[C@@H](CC(C)C)C(=O)N[C@@H](CCCNC(=N)N)C(=O)N[C@@H](Cc1cnc[nH]1)C(=O)N[C@@H](Cc1ccc(O)cc1)C(=O)N[C@@H](CC(C)C)C(=O)N[C@@H](CC(N)=O)C(=O)N[C@@H](Cc1c[nH]c2ccccc12)C(=O)N[C@H](C(=O)N[C@H](C(=O)N[C@@H](CCCNC(=N)N)C(=O)N[C@@H](CCC(N)=O)C(=O)N[C@@H](CCCNC(=N)N)CN[C@@H](Cc1ccc(O)cc1)C(N)=O)[C@@H](C)O)C(C)C | –
5 | 52 | 5.03 | 1090 | CC(=O)N[C@@H](C)C(=O)N[C@@H](CO)C(=O)N[C@@H](CC(C)C)C(=O)N[C@@H](CCCN=C(N)N)C(=O)N[C@@H](Cc1c[nH]cn1)C(=O)N[C@@H](Cc1ccc(O)cc1)C(=O)N[C@@H](CC(C)C)C(=O)N[C@@H](CC(N)=O)C(=O)N[C@@H](CC(C)C)C(=O)N[C@H](C(=O)N[C@H](CN[C@@H](CCCN=C(N)N)C(=O)N[C@@H](CCC(N)=O)C(=O)N[C@@H](CCCN=C(N)N)C(=O)N[C@@H](Cc1ccc(O)cc1)C(N)=O)[C@@H](C)O)C(C)C (Ac-ASLRHYLNLV-X1) | –
6 | 57 | 0.59 | 1590 | CCCC[C@H](NC(=O)[C@H](CO)NC(=O)[C@H](C)NC(C)=O)C(=O)N[C@@H](CCCN=C(N)N)C(=O)N[C@@H](Cc1c[nH]cn1)C(=O)N[C@@H](Cc1ccc(O)cc1)C(=O)N[C@@H](CCCC)C(=O)N[C@@H](CC(N)=O)C(=O)N[C@@H](CCCC)C(=O)N[C@@H](CCC)C(=O)N[C@H](C(=O)N[C@@H](CCCN=C(N)N)C(=O)N[C@@H](CCC(N)=O)C(=O)N[C@@H](CCCN=C(N)N)C(=O)N[C@@H](Cc1ccc(O)cc1)C(N)=O)[C@@H](C)O | –
7 | 7.08 | 6.6 | 88.3 | CC(=O)N[C@@H](C)C(=O)N[C@@H](CO)C(=O)N[C@@H](CC(C)C)C(=O)N[C@@H](CCCN=C(N)N)C(=O)N[C@@H](Cc1c[nH]cn1)C(=O)N[C@@H](Cc1cccc2ccccc12)C(=O)N[C@@H](CC(C)C)C(=O)N[C@@H](CC(N)=O)C(=O)N[C@@H](CC(C)C)C(=O)N[C@H](C(=O)N[C@H](C(=O)N[C@@H](CCCN=C(N)N)C(=O)N[C@@H](CCC(N)=O)C(=O)N[C@@H](CCCN=C(N)N)C(=O)N[C@@H](Cc1ccc(O)cc1)C(N)=O)[C@@H](C)O)C(C)C (Ac-ASLRH[1Nal]LNLVTRQRY-NH2) | –
8 | 1.16 | 14.1 | > 10000 | Ac-ASLRHFLNLVTRQRF-NH2 | –
9 | 1.83 | 2.3 | 764 | Ac-ASLRHFLNLVTRQRY-NH2 | –
10 | 864 | > 100 | 1270 | CC(=O)N[C@@H](C)C(=O)N[C@@H](CO)C(=O)N[C@@H](CC(C)C)C(=O)N[C@@H](CCCN=C(N)N)C(=O)N[C@@H](Cc1c[nH]cn1)C(=O)N[C@H](CN[C@@H](CC(C)C)C(=O)N[C@@H](CC(N)=O)C(=O)N[C@@H](CC(C)C)C(=O)N[C@H](C(=O)N[C@H](C(=O)N[C@@H](CCCN=C(N)N)C(=O)N[C@@H](CCC(N)=O)C(=O)N[C@@H](CCCN=C(N)N)C(=O)N[C@@H](Cc1ccc(O)cc1)C(N)=O)[C@@H](C)O)C(C)C)Cc1ccc(O)cc1 | –
11 | 56.5 | > 100 | 47.9 | CC(=O)N[C@@H](C)C(=O)N[C@@H](CO)C(=O)N[C@@H](CC(C)C)C(=O)N[C@@H](CCCN=C(N)N)C(=O)N[C@@H](Cc1c[nH]cn1)C(=O)N[C@@H](Cc1ccc(O)cc1)C(=O)N[C@@H](CC(C)C)C(=O)N[C@@H](CC(N)=O)C(=O)N[C@H](Cc1c[nH]c2ccccc12)C(=O)N[C@H](C(=O)N[C@H](C(=O)N[C@@H](CCCN=C(N)N)C(=O)N[C@@H](CCC(N)=O)C(=O)N[C@@H](CCCN=C(N)N)C(=O)N[C@@H](Cc1ccc(O)cc1)C(N)=O)[C@@H](C)O)C(C)C | –
12 | – | – | – | CC(=O)N[C@@H](C)C(=O)N[C@@H](CO)C(=O)N[C@@H](CSSC[C@H](NC(=O)[C@H](CO)NC(=O)[C@H](C)NC(C)=O)C(=O)N[C@@H](CCCNC(=N)N)C(=O)N[C@@H](Cc1cnc[nH]1)C(=O)N[C@@H](Cc1ccc(O)cc1)C(=O)N[C@@H](CC(C)C)C(=O)N[C@@H](CC(N)=O)C(=O)N[C@@H](CC(C)C)C(=O)N[C@H](C(=O)N[C@H](C(=O)N[C@@H](CCCNC(=N)N)C(=O)N[C@@H](CCC(N)=O)C(=O)N[C@@H](CCCNC(=N)N)C(=O)N[C@@H](Cc1ccc(O)cc1)C(N)=O)[C@@H](C)O)C(C)C)C(=O)N[C@@H](CCCNC(=N)N)C(=O)N[C@@H](Cc1cnc[nH]1)C(=O)N[C@@H](Cc1ccc(O)cc1)C(=O)N[C@@H](CC(C)C)C(=O)N[C@@H](CC(N)=O)C(=O)N[C@@H](CC(C)C)C(=O)N[C@H](C(=O)N[C@H](C(=O)N[C@@H](CCCNC(=N)N)C(=O)N[C@@H](CCC(N)=O)C(=O)N[C@@H](CCCNC(=N)N)C(=O)N[C@@H](Cc1ccc(O)cc1)C(N)=O)[C@@H](C)O)C(C)C (I: Ac-ASCRHYLNLVTRQRY-NH2 / II: Ac-ASCRHYLNLVTRQRY-NH2; disulfide I:3-II:3) | 0.000365

Row | Compound | IC50 [1] [nM] | IC50 [2] [nM] | IC50 [3] [nM] | ED50 (Rattus norvegicus) [µmol/kg]
13 | CCCC[C@H](NC(=O)[C@H](CO)NC(=O)[C@H](C)NC(C)=O)C(=O)N[C@@H](CCCN=C(N)N)C(=O)N[C@@H](Cc1c[nH]cn1)C(=O)N[C@@H](Cc1ccc(O)cc1)C(=O)N[C@@H](CCCC)C(=O)N[C@@H](CC(N)=O)C(=O)N[C@@H](Cc1c[nH]c2ccccc12)C(=O)N[C@@H](CCC)C(=O)N[C@H](C(=O)N[C@@H](CCCN=C(N)N)C(=O)N[C@@H](CCC(N)=O)C(=O)N[C@@H](CCCN=C(N)N)CN[C@@H](Cc1ccc(O)cc1)C(N)=O)[C@@H](C)O | 1.75 | 0.31 | 1570 | 5.9e-05
